# Published values pooled from the literature.
# Protocols differ between the studies behind these lines.
# Effect on: cell growth or viability
Compound,cell line,assay,conditions,IC50
N.N.[Cl][Pt][Cl],NCI-H460,,48 h,21.6 µM
C[C@H]1O[C@@H](O[C@H]2[C@@H](O)C[C@H](O[C@H]3[C@@H](O)C[C@H](O[C@H]4CC[C@@]5(C)[C@H](CC[C@@H]6[C@@H]5CC[C@]5(C)[C@@H](C7=CC(=O)OC7)CC[C@]65O)C4)O[C@@H]3C)O[C@@H]2C)C[C@H](O)[C@@H]1O,GISTT1,resazurin,72 h,< 0.16 µM
C[C@@H]1C[C@@]2(NCCS2)[C@]2(O)O[C@@H]3C[C@@]4(C=O)[C@@H](CC[C@@H]5[C@@H]4CC[C@]4(C)[C@@H](C6=CC(=O)OC6)CC[C@]54O)C[C@H]3O[C@@H]2O1,L6,resazurin,72 h,2.74 µM
O=C1CCN(S(=O)(=O)c2ccc(F)cc2)CC(=O)c2ccccc2N1,L6,,,> 280 µM
CC(C(=O)NOCc1ccccc1)c1cccc(C(OC(=O)NOCc2ccccc2)c2ccccc2)c1 (stereo not shown),L1210,,48 h,9.7 µM
CCCSc1ccc2nc(NC(=O)OC)[nH]c2c1,GISTT1,resazurin,72 h,0.3 µM
CC(C)=CCOc1c2occc2cc2ccc(=O)oc12,COLO 205,MTT,72 h,> 100 µM
COc1cc([C@@H]2c3cc4c(cc3[C@H](O)[C@H]3COC(=O)[C@H]23)OCO4)cc(OC)c1OC,L6,,,4 ng/mL
C[C@@H]1C[C@@]2(N=CCS2)[C@]2(O)O[C@@H]3C[C@@]4(C=O)[C@@H](CC[C@@H]5[C@@H]4CC[C@]4(C)[C@@H](C6=CC(=O)OC6)CC[C@]54O)C[C@H]3O[C@@H]2O1,L6,resazurin,72 h,6.17 µM
CC(C(=O)N1CCCCC1)c1cccc(C(OC(=O)N2CCCCC2)c2ccccc2)c1 (stereo not shown),FM3A,,48 h,8 µM
COc1cccc2c1C(=O)c1c(O)c3c(c(O)c1C2=O)C[C@@](O)(C(C)=O)C[C@@H]3O[C@H]1C[C@H](N)[C@H](O)[C@H](C)O1,GISTT1,resazurin,72 h,< 0.07 µM
CC(C(=O)NC1CCCC1)c1cccc(C(OC(=O)NC2CCCC2)c2ccccc2)c1 (stereo not shown),L1210,,48 h,9.8 µM
COc1cc(C(=O)c2cc3c(-c4ccccc4)c(OC)ccc3o2)cc(OC)c1OC,L1210,,48 h,> 50 µM
CC(C(=O)n1nnc2ccccc21)c1cccc(C(OC(=O)n2nnc3ccccc32)c2ccccc2)c1 (stereo not shown),L1210,,48 h,38 µM
COc1ccc2c(c1)NC(=O)CN2c1nc(Cl)nc2c1COC2,MDA-MB-453,MTS,72 h,0.0193 µM
CC(C(=O)N1CCCC1)c1cccc(C(OC(=O)N2CCCC2)c2ccccc2)c1 (stereo not shown),FM3A,,48 h,35 µM
COc1cc(C(=O)c2sc3ccccc3c2N)cc(OC)c1OC,L1210,,48 h,0.35 µM
COc1ccc2c(c1)NC(=O)CN2c1nc(C)nc(C)c1C,MDA-MB-453,MTS,72 h,0.0043 µM
CC(C(=O)NC1CCCCC1)c1cccc(C(OC(=O)NC2CCCCC2)c2ccccc2)c1 (stereo not shown),FM3A,,48 h,15 µM
